# Screening data (PubChem)
# Only some compounds are listed: those with a hit (about 3.7% of all), similar ones and a draw of the others.
# TAAR1 agonist: human TAAR1 agonism. 360,000 tested, 0.99% active. activation, % at 3 µM. CHO RD-HGA16 TAAR1, Fluo-8 calcium fluorescence; vehicle wells 0%, saturating PEA agonist 100%. Q96RJ0;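 active means activation above the mean activation of all test compounds in the run plus 3 SD, cut at about 38% in these data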
# Target sequence (Q96RJ0 whole entry, looked up): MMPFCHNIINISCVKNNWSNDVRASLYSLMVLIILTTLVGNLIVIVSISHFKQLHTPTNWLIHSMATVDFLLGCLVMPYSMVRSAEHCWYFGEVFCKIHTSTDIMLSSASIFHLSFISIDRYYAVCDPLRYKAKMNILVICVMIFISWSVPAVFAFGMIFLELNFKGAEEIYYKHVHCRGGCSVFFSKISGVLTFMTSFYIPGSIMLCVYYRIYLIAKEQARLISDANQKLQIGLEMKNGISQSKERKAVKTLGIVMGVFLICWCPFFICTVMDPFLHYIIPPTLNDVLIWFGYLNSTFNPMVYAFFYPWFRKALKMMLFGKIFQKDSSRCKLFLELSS
#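 Assay system – CHO-derived RD-HGA16 cells with stable Gα16 and human TAAR1 · Compound dosing – one-point dosing at 3 µM (nominal) · Incubation – 17-24 h seeding, 75 min 37 °C dye, 30 min RT · Measured by – kinetic Fluo-8 calcium fluorescence · Control set – DMSO vehicle as 0%, PEA at EC100 as 100% · Repeats – single well for each compound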
# HCV NS3 hel inh: HCV NS3 helicase inhibition | NS3 helicase DNA unwinding, Cy5 molecular beacon fluorescence | 290,000 tested, 0.56% active | AID 1800 | inhibition, % at 10.9 µM;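 active means inhibition above the mean of all tested compounds plus 3 SD, set per campaign, cut at about 35% in these data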
#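 Assay system: hepatitis C virus NS3 helicase domain fragment enzyme. Also added: annealed dual-labelled DNA beacon duplex, ATP-started. Timing: 1 h reaction at 25 °C, ATP-initiated. Technique: Cy5 fluorescence at 0 and 60 min, beacon hairpin quenching. Evaluation: % inhibition of unwinding. Replication: one well per compound.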
# HCV core dimer: HCV core protein dimerization inhibition | 300,000 tested, 0.33% active | AID 1899 | TR-FRET GST/Flag-core106 dimerization, 1536-well | inhibition, % at 5 µM;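 active means inhibition above the mean of all tested compounds plus 3 SD, set per screening campaign, cut at about 45% in these data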
#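 Assay system: tagged HCV core106 pair (GST and Flag); medium: KF-containing HEPES buffer, pH 7.45, DTT, CHAPS, BSA; also added: Eu donor and XL665 acceptor anti-tag antibodies; dosing: 5 µM single dose; timing: compound-protein-antibody incubation 4 h at 22.5 °C; signal: TR-FRET 671 and 617 nm emission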
# TAAR1 antag: human TAAR1 antagonism. Q96RJ0. CHO RD-HGA16 TAAR1, Fluo-8 calcium fluorescence, antagonist. inhibition, % at 3 µM. 360,000 tested, 1.5% active. AID 624466;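 active means inhibition above a per-plate cutoff, the mean inhibition of test compounds on that plate plus 3 SD, cut at about 49% in these data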
#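 Test system – hTAAR1-expressing CHO RD-HGA16 cells, Gα16-coupled · Also added – β-PEA at EC80 concentration, post-compound challenge · Compound – 3 µM, single point · Incubation – dye loading 75 min at 37 °C, then 30 min room temperature · Measured by – Fluo-8 intracellular calcium dye fluorescence, real-time kinetic reads · Benchmarks – vehicle and agonist controls · Replicates – singlicate, one well per test compound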
# rCAG binder: molecules binding r(CAG) RNA repeats. r(CAG) RNA repeat, TO-PRO-1 dye displacement fluorescence. inhibition, % at 3 µM. 370,000 tested, 1.3% active. AID 651821;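 active means inhibition above the plate cutoff, the mean of all test compounds on that plate plus 3 SD, cut at about 35% in these data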;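 further: higher means more dye released from RNA so lower well fluorescence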
# nonsel antag count: nonselective antagonism, TAAR1 counter-screen. counterscreen cell line, calcium fluorescence, antagonist mode. shares compounds with TAAR1 antag. AID 651780. 2,400 tested, 77% active. inhibition, % at 3 µM; in the data active means inhibition above about 22%;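 further: CHO-Ga16 host cells stimulated with ATP at an EC80 level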
# TAAR1 ant conf: confirmation of human TAAR1 antagonists | shares compounds with TAAR1 antag | inhibition, % at 3 µM | TAAR1-expressing cells, fluorescence antagonist read-out | 2,400 tested, 40% active; in the data active means inhibition above about 49%;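 further: CHO-Ga16 host cells challenged with agonist PEA near its EC80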
# Ga16 nonsel ag: counter-screen for TAAR1 antagonists: nonselective Ga16 agonists; shares compounds with TAAR1 antag; Ga16-expressing cells, calcium fluorescence, agonist counterscreen; activation, % at 3 µM; 2,400 tested, 18% active; AID 651953; in the data active means activation above about 12%
# TAAR1 ag counter: counter-screen for human TAAR1 antagonists: TAAR1 agonists | shares compounds with TAAR1 antag | hTAAR1 cell line, fluorescence activation, agonist mode | activation, % at 3 µM | 2,400 tested, 2% active | AID 651955; in the data active means activation above about 37%;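 further: CHO cells stably expressing TAAR1 with calcium dye readout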
# rCAG bind conf: r(CAG) RNA repeat binding, confirmation. shares compounds with rCAG binder. TO-PRO-1 dye displacement fluorescence. inhibition, % at 3 µM. 4,300 tested, 70% active. AID 652065;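 active means inhibition above a per-plate cutoff, the mean inhibition of sample wells plus 3 SD, cut at about 35% in these data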;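 further: loss of TO-PRO-1 fluorescence as compound displaces dye from 1x1 AA loop RNA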
# DNA CAG counter: disrupts DNA CAG TO-PRO-1 complex, flagging rCAG hits. inhibition, % at 3 µM. 4,300 tested, 94% active. shares compounds with rCAG binder. d(CAG) DNA oligo TO-PRO-1 dye displacement, fluorescence;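 active means inhibition above its plate's cutoff, the mean test-well inhibition plus 3 SD, cut at about 4.8% in these data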;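 further: hits displace the dye from DNA and so lower well fluorescence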
# Hits are given with their value; i = inactive; nt = not tested or not shown.
SMILES,TAAR1 agonist,HCV NS3 hel inh,HCV core dimer,TAAR1 antag,rCAG binder,nonsel antag count,TAAR1 ant conf,Ga16 nonsel ag,TAAR1 ag counter,others
Cc1ccc(O)c(NC(=O)c2ccc3c(c2)C(=O)N(Cc2cccnc2)C3=O)c1,i,i,i,77,i,34,59,13,i,
O=C(NC1CCCCN(Cc2ccc(Cl)cc2)C1=O)c1ccc(F)cc1 (configuration not stated),nt,nt,nt,nt,i,nt,nt,nt,nt,
COc1ccc(Nc2nc(-c3ccccc3)nc3ccccc23)cc1S(=O)(=O)N1CCOCC1,i,i,i,72,i,35,57,13,i,
Cn1nc(C(=O)OCC(=O)c2ccc[nH]2)c2ccccc2c1=O,i,i,i,i,i,nt,nt,nt,nt,
CC(=O)c1cc(-c2ccc([N+](=O)[O-])cc2)c(=O)n2c1CCC2,nt,nt,nt,nt,i,nt,nt,nt,nt,
O=C(NC1CCCCN(Cc2cccc(F)c2)C1=O)c1ccc2ccccc2c1 (configuration not stated),nt,nt,nt,nt,i,nt,nt,nt,nt,
Cc1ccc(C)c(N2CCN(C(=O)CCc3nc(-c4ccccc4F)no3)CC2)c1,i,nt,nt,63.9,i,i,i,i,i,
CCCCNC(=O)C1CCCN1C(=O)NCc1ccccc1OC (configuration not stated),nt,nt,nt,nt,i,nt,nt,nt,nt,
O=C(c1n[nH]c2ccccc12)N1CCN(S(=O)(=O)c2ccccc2)CC1,i,nt,nt,i,i,nt,nt,nt,nt,
O=C(C1CCCN(S(=O)(=O)c2ccccc2F)C1)N1CCN(Cc2ccccc2)CC1 (configuration not stated),nt,nt,nt,nt,i,nt,nt,nt,nt,
O=S(=O)(c1ccc(Cl)s1)N1CCC(c2nc3ccccc3o2)CC1,nt,nt,nt,nt,i,nt,nt,nt,nt,
CCCCCCC(=O)N(O)C1CC(=O)N(c2ccc(Br)cc2)C1=O (configuration not stated),i,i,i,105.5,i,i,i,i,i,
Cc1ccc(S(=O)(=O)NCC(=O)N2CCN(c3ccccn3)CC2)cc1C,nt,nt,nt,nt,i,nt,nt,nt,nt,
O=S1(=O)c2c(cccc2N2CCC[C@@H]2CO)O[C@H]2CCN1C2,nt,nt,nt,nt,i,nt,nt,nt,nt,
NC(=O)c1nsc(C(=O)N(Cc2ccco2)C(C(=O)NCc2ccc(F)cc2)c2ccc(O)cc2)c1N (configuration not stated),i,i,i,77.6,i,36.6,55.9,i,i,
CCOC(=O)CC[C@@H]1CC[C@]2(CCCN(Cc3cccs3)C2)O1,nt,nt,nt,nt,i,nt,nt,nt,nt,
Cc1cccc(-c2noc(CCC(=O)NCc3ccccc3)n2)c1,i,i,i,106,i,i,i,i,i,
COc1ccc(-c2nnn3c2Cn2c4ccccc4c(=O)n2[C@@H](C(C)C)C3)cc1,nt,nt,nt,nt,i,nt,nt,nt,nt,
CN(C)c1ccc(C(C(=O)NCc2ccccc2)N(Cc2ccco2)C(=O)c2snc(C(N)=O)c2N)cc1 (configuration not stated),i,i,i,71.1,i,27.4,57.6,i,i,
CC(C)c1nc2scc(-c3ccc(Cl)cc3)c2c(=O)n1N,i,i,i,66,i,32,i,i,i,
CCCN1CCN(CCCNC(=O)CN2C(=O)c3cccnc3Oc3ccc(C)cc32)CC1,i,i,i,i,i,nt,nt,nt,nt,
COc1cc(/C=C2/CCC/C(=C\c3cc(O)c(OC)c(Cl)c3)C2=O)cc(Cl)c1O,i,i,50,58,38,42,i,i,i,rCAG bind conf=i;DNA CAG counter=10
COc1cc(C)ccc1S(=O)(=O)NC(=O)C1(C)CCN1C(=O)Cc1ccc(C(C)(C)C)cc1 (configuration not stated),i,nt,nt,i,i,nt,nt,nt,nt,
CN(CC(=O)Nc1c(Cl)cccc1Cl)C(=O)c1cccc(-n2cccc2)c1,i,nt,i,i,i,nt,nt,nt,nt,
COc1ccc(C(=O)Nc2nc(CC(=O)NCCc3ccccc3OC)cs2)cc1,i,nt,i,57,i,27,i,i,i,
SMILES,TAAR1 agonist,HCV NS3 hel inh,HCV core dimer,TAAR1 antag,rCAG binder,nonsel antag count,TAAR1 ant conf,Ga16 nonsel ag,TAAR1 ag counter,others
CCc1ccc(NC(=S)N(Cc2cccc(Br)c2)CC2CCC(C(=O)O)CC2)cc1 (configuration not stated),i,i,i,61,42,i,i,i,i,rCAG bind conf=53;DNA CAG counter=18
C=CCN1[C@H](CC(C)C)COc2cccc(F)c2S1(=O)=O,nt,nt,nt,nt,i,nt,nt,nt,nt,
Cn1c(N)c(C(=O)COC(=O)C2(c3cccc(F)c3)CCCC2)c(=O)n(C)c1=O,i,i,i,63.2,i,31.9,50.6,i,i,
O=C(NCc1cc([N+](=O)[O-])ccc1O)c1cc(-c2ccncc2)nc2ccccc12,i,i,i,67,i,32,56,i,i,
O=C(c1cc(C(=O)NCCc2ccccc2)c(=O)n(CCc2ccccc2)c1)c1cc(Cl)ccc1O,i,i,i,65,i,38,61,i,i,
O=C1COc2ccc(C(=O)COC(=O)CCSc3ccc(Cl)cc3)cc2N1,i,i,i,56.4,i,36.6,i,i,i,
CCN1C(=O)C(CC(=O)Nc2ccc(OC)cc2)N(CCc2ccccc2F)C1=S (configuration not stated),i,i,i,75,i,31,i,i,i,
O=C1C=C[C@H]2CC[C@@H](O)[C@@H]1[C@@H]2Sc1ccccc1,nt,nt,nt,nt,i,nt,nt,nt,nt,
Cc1cc(NC(=O)CCc2c[nH]c3ccccc23)ccc1Nc1cccnc1,i,nt,nt,i,i,nt,nt,nt,nt,
COc1cc(C(=O)NC2CCCCN(C(C)C)C2=O)cc(OC)c1OC (configuration not stated),nt,nt,nt,nt,i,nt,nt,nt,nt,
CC(=O)Nc1ccc(NC(=O)CSc2ccccn2)cc1,i,i,i,i,i,nt,nt,nt,nt,
COc1ccc(CNC(=O)C[C@H]2C(=O)N(CCc3ccccc3)C[C@@H]2Cc2ccccc2)cc1,i,i,i,56,i,i,i,i,i,
O=C1NN(c2cccc(Br)c2)C(=O)/C1=C/c1cccs1,i,i,i,i,i,nt,nt,nt,nt,
Cc1c(Cl)cnc(NC(=O)COC(=O)c2ccncc2)c1Cl,i,nt,nt,100.7,i,i,i,i,i,
CCOc1ccc2ncc(S(=O)(=O)c3ccccc3)c(N3CCC4(CC3)OCCO4)c2c1,i,i,i,49,i,i,i,i,i,
Cc1ccccc1NC(NC(=O)c1cccs1)C(Cl)(Cl)Cl (configuration not stated),i,i,i,52,i,i,i,13,i,
CC(COc1ccc(Br)cc1)CN1CCC(C(O)(c2ccccc2)c2ccccc2)CC1 (configuration not stated),nt,nt,nt,nt,i,nt,nt,nt,nt,
COc1ccc(-c2csc(NC(=O)CSCc3c(C)noc3C)n2)cc1OC,i,i,i,i,i,nt,nt,nt,nt,
